Test results published in article PMC7438818 (CPT: Pharmacometrics & Systems Pharmacology, 2020).
Where two headings read alike, the source gives them in different places.

Legend:
[1] = assay type: in vivo, human
Summary of the method: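 Data pooled from single ascending dose (2–155 mg) and multiple ascending dose (10, 20, 40, 80, 125 mg) studies in healthy volunteers; prediabetic obese cohort and sub-LLOQ (5 nM) data excluded. Two-compartment model with first-order absorption and lag time on total plasma concentrations. Oral dose entered as a linear covariate on relative bioavailability and as a covariate on absorption rate. Lognormal interoccasion variability for days 1 and 5. Fitted by nonlinear mixed effects, FOCE.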

TNFα release [2] = assay: TNFα PK/PD model, lipopolysaccharide-stimulated whole blood ex vivo assay; assay type: in vivo, human; details: for Sigmoidicity parameter γ: Imax-model of TNFα inhibition
Summary of the method: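 Whole blood was drawn straight into LPS-containing tubes and incubated, then ex vivo TNFα was measured. With PK parameters fixed, one common sigmoid Imax model was fitted for both compounds, driven by a weighted sum of plasma and transduction-compartment concentrations. The weight was estimated from data. The driving concentration was total for the test compound and unbound for the reference steroid. Nonlinear mixed effects, FOCE.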

TNFα release [3] = assay: Simulated dose-response and equipotent dose relationship from the PK/PD model; assay type: in vivo, human; details: for TNFα inhibition at the highest studied doses: dose-response curves
Summary of the method: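 The fitted PK/PD model was simulated to give dose-response curves, with response defined as average TNFα inhibition over 24 h after 5 consecutive daily oral doses. Confidence intervals came from repeated simulations using parameters sampled from the estimated covariance matrix. Equipotent doses were defined as those giving the same average inhibition. Their confidence intervals accounted simultaneously for the uncertainty of both dose-responses.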

[4] = test system: release of the cytokines TNFα, interferon-γ, interleukin-6, interleukin-8, macrophage inflammatory protein-1α and -1β; assay type: in vivo, human; details: total plasma concentrations; six pro-inflammatory cytokines
Summary of the method: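 Static nonlinear mixed effects sigmoid Imax models related observed total plasma drug concentrations to ex vivo LPS-stimulated release of TNFα, IFN-γ, IL-6, IL-8, MIP-1α and MIP-1β. Data were pooled from the single and multiple ascending dose studies. Lognormal between-subject variability was used, with lognormal residual error (additive on log scale). Models were estimated by FOCE.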

[5] = ref data on file, AstraZeneca; cited from earlier work
[6] = assay type: in vivo, human; remark: listed apart in the source
[7] = literature average of plasma protein binding parameters ref 24, 25, 26, 27; cited from earlier work
[8] = average over 24 hours following 5 consecutive daily doses
[9] = unbound prednisolone, oral (apparent)

Compound: CC(C)[C@H](NC(=O)C(C)(F)F)[C@H](Oc1ccc2c(cnn2-c2ccc(=O)n(C)c2)c1)c1ccccc1 [AZD9567]
- Absorption rate constant ka0 ([1]; absorption rate in the limit of zero dose): 38.2 h⁻¹
- Covariate model (dose on F) s ([1]; decrease in relative bioavailability F per mg dose, F=1-s×Dose): 0.00253 mg⁻¹
- Covariate model (dose on ka) α ([1]; dose-dependent absorption rate): 0.0592 mg⁻¹
- Covariate model (dose on ka) λ ([1]; dose-dependent absorption rate): 0.103
- Decrease of relative bioavailability ([1]; for every additional 4 mg AZD9567 dosed): ~ 1 % unit
- half-life ([1]; human, plasma, oral): 4.4 h
- Unbound clearance relative to prednisolone ([1]; implied by the low fraction unbound): more than fivefold higher unbound clearance
- Intercompartment clearance Q ([1]; total AZD9567): 0.500 L/h
- Peripheral volume of distribution Vp ([1]; total AZD9567): 392 L
- Clearance CL ([1]; total AZD9567, oral): 3.70 L/h
- Central volume of distribution Vc ([1]; total AZD9567, oral (apparent)): 26.8 L
- Contribution of the first phase to AUC ([1]; two-compartment model): 88%
- Sigmoidicity parameter γ (TNFα release [2]): 1.40
- Potency as inhibitor of TNFα release relative to prednisolone (TNFα release [2]; unbound IC50 4.87 nM vs 17.0 nM): ~ 3.5 fold
- Average TNFα inhibition (TNFα release [3]; AZD9567 40 mg, average over 24 hours following 5 consecutive daily doses): 43%
- TNFα inhibition at the highest studied doses (TNFα release [3]; [8]): 60–75%
- Equipotent dose of AZD9567 (95% CI) (TNFα release [3]; equipotent to prednisolone 20 mg): 40 mg
- Doses required for equipotency relative to prednisolone (TNFα release [3]; in vivo): roughly twofold higher doses
- Inhibition of cytokine release [4]: inhibited the release of the cytokines
- Unbound fraction [5]: ^c Derived from the estimate of IC50 for total AZD9567 concentrations using an unbound fraction of 0.637%.

Compound: C[C@]12C=CC(=O)C=C1CC[C@@H]1[C@@H]2[C@@H](O)C[C@@]2(C)[C@H]1CC[C@]2(O)C(=O)CO [prednisolone]
- half-life ([6]; human, plasma, oral): 1.9 h
- Contribution of the first phase to AUC ([6]; unbound prednisolone): 66%
- Inter-compartment clearance Q ([6]; unbound prednisolone): 5.81 L/h
- Mean transit time tm ([6]; unbound prednisolone): 0.772 h
- Peripheral volume of distribution Vp ([6]; unbound prednisolone): 23.6 L
- Central volume of distribution Vc [6, 9]: 352 L
- Clearance CL [6, 9]: 110 L/h
- No. of transit compartments n ([6]; unbound prednisolone, transit compartment absorption): 8.11
- Sigmoidicity parameter γ (TNFα release [2]): 1.33
- TNFα inhibition at the highest studied doses (TNFα release [3]; [8]): 60–75%
- Equipotent dose of prednisolone (TNFα release [3]; equipotent to 40 mg AZD9567, 95% CI of 14–29 mg): 20 mg
- Estimated TNFα inhibition (TNFα release [3]; prednisolone 20 mg, average over 24 hours following 5 consecutive daily doses): 43%
- Inhibition of cytokine release [4]: inhibited the release of the cytokines
- Unbound fraction, high limit, literature average [7]: 53%
- Unbound fraction, low limit, literature average [7]: 9%
